Published values gathered from unrelated publications.
MMP9: Matrix metalloproteinase-9 (MMP9, Homo sapiens, UniProt P14780)
CTSV: Cathepsin L2 (CTSV, Homo sapiens, UniProt O60911)
MAOB: Amine oxidase [flavin-containing] B (MAOB, Homo sapiens, UniProt P27338)
EDNRB: Endothelin receptor type B (EDNRB, Homo sapiens, UniProt P24530)

| Structure (SMILES) | target | test | setting | inhibition |
| --- | --- | --- | --- | --- |
| Cc1ncc(C)n2nc(/C=C/c3nc(N4CCCC4)cc(N4CCOCC4)n3)nc12 | MMP9 | enzyme activity, inhibitor | 10 µM | 12% |
| COc1cc(Nc2ncc(F)c(Nc3ccc4c(n3)NC(=O)C(C)(C)O4)n2)cc(OC)c1OC | NUAK family SNF1-like kinase 2 (NUAK2, Homo sapiens, UniProt Q9H093) | binding, competition with immobilised ligand | 10 µM | 97% |
| CCOC(=O)c1ccc(OC(=O)CCCCCNC(=N)N)cc1 | CTSV | enzyme activity, inhibitor | 10 µM | 3% |
| CN1CCN(CCOc2ccc3occc(=O)c3c2)CC1 | MAOB | enzyme activity, inhibitor, fluorescence | 10 µM | 12% |
| CC(C)N1CCC[C@H]1CNC(=O)c1cn(C2CCCC2)c(=O)c2c1c1ccccc1n2C | EDNRB | ligand displacement, radioligand | 10 µM | 3% |
| N=C(N)c1ccc2cc(OC(=O)c3ccc(N=C(N)N)cc3)ccc2c1 | TNFAIP3 (Homo sapiens, UniProt P21580) | enzyme activity, inhibitor | 10 µM | 13% |
| CN1CCN(CCCCOc2ccc3occc(=O)c3c2)CC1 | MAOB | enzyme activity, inhibitor, fluorescence | 10 µM | 20% |
| CN(CCN1CCC(OC(=O)Nc2ccccc2-c2ccccc2)CC1)C(=O)c1ccc(CN2CCC(C(N)=O)CC2)cc1 | MAOB | enzyme activity, inhibitor | 1 µM | -2% |
| O=c1ccoc2ccc(OCCCCN3CCCCC3)cc12 | MAOB | enzyme activity, inhibitor, fluorescence | 10 µM | 63% |
| O=C(Nc1cccnn1)N1CCN([C@@H]2CCOc3cc(C(F)(F)F)ccc32)CC1 | MMP9 | enzyme activity, inhibitor | 20 µM | 8% |
| CC(C)C[C@H](NC(=O)[C@H]1O[C@@H]1C(=O)O)C(=O)NCCCCN=C(N)N | CTSV | enzyme activity, inhibitor | 5 nM | 17% |
| COCc1c(-c2cc3cc(C)cc(OC)c3s2)c2c(N)ncnn2c1CN1CCNC(=O)C1 | EDNRB | ligand displacement, radioligand | 10 µM | -1% |
| C[C@H](C(=O)N[C@H]1COc2ccccc2[C@@H]1S(C)(=O)=O)c1ccc(F)cc1 | MAOB | enzyme activity, inhibitor | 10 µM | 11% |
| COc1ccc(S(=O)(=O)N(CC(=O)NO)CC(C)C)cc1 | Matrix metalloproteinase-9 (MMP9, Homo sapiens, UniProt P14780, Q279R) | enzyme activity, inhibitor | 1 nM | 27% |
